Experimental data taken from ChEMBL document CHEMBL2375264, “Potent naphthoquinones against antimony-sensitive and -resistant Leishmania parasites: synthesis of novel α- and nor-α-lapachone-based 1,2,3-triazoles by copper-catalyzed azide-alkyne cycloaddition” (Eur J Med Chem, 2013).

How the values were obtained:
Leishmania amazonensis [1] = assay: Ratio of potassium antimonyl tartrate IC50 to compound IC50 for antimony-sensitive Leishmania amazonensis MHOM/BR/1989/BA199 promastigote infected in Swiss mouse peritoneal macrophages; assay type: functional
[2] = Selectivity index, ratio of CC50 for Swiss mouse peritoneal macrophages to IC50 for antimony-resistant Leishmania amazonensis MHOM/BR/1989/BA199 promastigote; assay type: functional
Summary of the method: (§1)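 SI = CC50/IC50. CC50 comes from Swiss mouse peritoneal macrophages, harvested by lavage with cold RPMI-1640 lacking FBS. Cells seeded at 4.0 × 10⁶/mL, allowed to adhere 1 h, then washed free of non-adherent cells. Viability read by MTT (5 mg/mL stock, 4 h).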

Leishmania amazonensis [3] = assay: Antileishmanial activity against antimony-resistant Leishmania amazonensis MHOM/BR/1989/BA199 promastigote infected in Swiss mouse peritoneal macrophages after 72 hrs; assay type: functional, organism-based; details: MHOM/BR/1989/BA199, 72 h
Summary of the method: (§2)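 Promastigotes of Sb(III)-sensitive and -resistant lines (resistant to Sb(III) up to 2700), maintained at 25 °C, pH 7.0, in α-MEM with 10% heat-inactivated FBS, kanamycin, ampicillin, L-glutamine, hemin and biopterin. Drugs dissolved in DMSO, diluted in α-MEM across a concentration range, final DMSO ≤0.2%.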

[4] = Selectivity index, ratio of CC50 for Swiss mouse peritoneal macrophages to IC50 for antimony-sensitive Leishmania amazonensis MHOM/BR/1989/BA199 promastigote; assay type: functional
Summary of the method: (§3)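 SI = CC50 / IC50. CC50 is from Swiss mouse peritoneal macrophages, read by MTT after lavage and 1 h adherence. […] Promastigotes grown in α-MEM with 10% heat-inactivated FBS, hemin and biopterin, pH 7.0, 25 °C. DMSO ≤0.2% final. Triplicate.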

[5] = Cytotoxicity against Swiss mouse peritoneal macrophages after 24 hrs by MTT assay; assay type: cell-based, Peritoneal macrophage cell
Summary of the method: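 Macrophages from peritoneal lavage of Swiss mice with cold FBS-free RPMI-1640. Cells seeded at 4.0 × 10⁶/mL, adhered 1 h, non-adherent cells washed off. Compounds were DMSO stocks diluted in medium over a concentration range, final DMSO ≤0.2%. Viability read by MTT (5 mg/mL solution, 4 h further incubation). CC50 taken as the 50% cytotoxic concentration.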

Leishmania amazonensis [6] = assay: Antileishmanial activity against antimony-sensitive Leishmania amazonensis MHOM/BR/1989/BA199 promastigote infected in Swiss mouse peritoneal macrophages after 72 hrs; assay type: functional, organism-based; details: MHOM/BR/1989/BA199, 72 h; summary of the method: as §2
Leishmania infantum [7] = assay: Antileishmanial activity against antimony-sensitive Leishmania infantum MCAN/BR/2002/BH400 promastigote infected in Swiss mouse peritoneal macrophages after 72 hrs; assay type: functional, organism-based; details: MCAN/BR/2002/BH400, 72 h; summary of the method: as §2
Leishmania infantum [8] = assay: Ratio of potassium antimonyl tartrate IC50 to compound IC50 for antimony-sensitive Leishmania infantum MCAN/BR/2002/BH400 promastigote infected in Swiss mouse peritoneal macrophages; assay type: functional
[9] = Selectivity index, ratio of CC50 for Swiss mouse peritoneal macrophages to IC50 for antimony-sensitive Leishmania infantum MCAN/BR/2002/BH400 promastigote; assay type: functional; summary of the method: as §3
[10] = Selectivity index, ratio of CC50 for Swiss mouse peritoneal macrophages to IC50 for antimony-resistant Leishmania infantum MCAN/BR/2002/BH400 promastigote; assay type: functional; summary of the method: as §1
Leishmania infantum [11] = assay: Antileishmanial activity against antimony-resistant Leishmania infantum MCAN/BR/2002/BH400 promastigote infected in Swiss mouse peritoneal macrophages after 72 hrs; assay type: functional, organism-based; details: MCAN/BR/2002/BH400, 72 h; summary of the method: as §2

## Cc1ccc(-c2cn(C3C4=C(OC3(C)C)c3ccccc3C(=O)C4=O)nn2)cc1 (centres undefined)
Leishmania amazonensis [1]
  Ratio IC50: 23
[2]
  Ratio CC50/IC50: 0.95
Leishmania amazonensis [3]
  IC50: 3.49 µM
[4]
  Ratio CC50/IC50: 0.87
[5]
  CC50 at 24 h: 3.31 µM
Leishmania amazonensis [6]
  IC50: 3.8 µM
Leishmania infantum [7]
  IC50: 3.38 µM
Leishmania infantum [8]
  Ratio IC50: 15.5
[9]
  Ratio CC50/IC50: 0.98
[10]
  Ratio CC50/IC50: 1.07
Leishmania infantum [11]
  IC50: 3.1 µM

## CC1(C)CC(n2cc(C3CCCCC3)nn2)C2=C(O1)C(=O)c1ccccc1C2=O (centres undefined)
[2]
  Ratio CC50/IC50: 4.52
Leishmania amazonensis [3]
  IC50: 1.9 µM
[4]
  Ratio CC50/IC50: 0.93
[5]
  CC50 at 24 h: 8.59 µM
Leishmania amazonensis [6]
  IC50: 9.23 µM
Leishmania infantum [7]
  IC50: 2.26 µM
[9]
  Ratio CC50/IC50: 3.8
[10]
  Ratio CC50/IC50: 3.83
Leishmania infantum [11]
  IC50: 2.24 µM

## CCC(C)(O)c1cn(C2C3=C(OC2(C)C)C(=O)c2ccccc2C3=O)nn1 (centres undefined)
[2]
  Ratio CC50/IC50: 0.66
Leishmania amazonensis [3]
  IC50: 27 µM
[4]
  Ratio CC50/IC50: 0.99
[5]
  CC50 at 24 h: 17.9 µM
Leishmania amazonensis [6]
  IC50: 18 µM
Leishmania infantum [7]
  IC50: 1.45 µM
[9]
  Ratio CC50/IC50: 12.36
[10]
  Ratio CC50/IC50: 0.7
Leishmania infantum [11]
  IC50: 25.4 µM

## CC1(C)CCC2=C(O1)C(=O)c1ccccc1C2=O [ALPHA-LAPACHONE]
[2]
  Ratio CC50/IC50: 0.25
Leishmania amazonensis [3]
  IC50: 15.2 µM
[4]
  Ratio CC50/IC50: 0.24
[5]
  CC50 at 24 h: 3.8 µM
Leishmania amazonensis [6]
  IC50: 16.1 µM
Leishmania infantum [7]
  IC50: 13.9 µM
[9]
  Ratio CC50/IC50: 0.27
[10]
  Ratio CC50/IC50: 0.65
Leishmania infantum [11]
  IC50: 5.85 µM

## COc1ccc(-c2cn(C3=CC(=O)c4ccccc4C3=O)nn2)cc1
Leishmania amazonensis [1]
  Ratio IC50: 2.2
[2]
  Ratio CC50/IC50: 0.68
Leishmania amazonensis [3]
  IC50: 24.5 µM
[4]
  Ratio CC50/IC50: 0.49
[5]
  CC50 at 24 h: 16.8 µM
Leishmania amazonensis [6]
  IC50: 34.3 µM
Leishmania infantum [7]
  IC50: 15.8 µM
Leishmania infantum [8]
  Ratio IC50: 2
[9]
  Ratio CC50/IC50: 1.06
[10]
  Ratio CC50/IC50: 0.9
Leishmania infantum [11]
  IC50: 18.6 µM

## CC1(C)CCC2=C(O1)c1ccccc1C(=O)C2=O [LAPACHONE]
[2]
  Ratio CC50/IC50: 0.57
Leishmania amazonensis [3]
  IC50: 1.39 µM
[4]
  Ratio CC50/IC50: 0.27
[5]
  CC50 at 24 h: 0.79 µM
Leishmania amazonensis [6]
  IC50: 2.9 µM
Leishmania infantum [7]
  IC50: 0.67 µM
[9]
  Ratio CC50/IC50: 1.14
[10]
  Ratio CC50/IC50: 0.7
Leishmania infantum [11]
  IC50: 1.13 µM

## CCCCCCc1cn(C2C3=C(OC2(C)C)C(=O)c2ccccc2C3=O)nn1 (centres undefined)
[2]
  Ratio CC50/IC50: 0.65
Leishmania amazonensis [3]
  IC50: 4.23 µM
[4]
  Ratio CC50/IC50: 0.25
[5]
  CC50 at 24 h: 2.77 µM
Leishmania amazonensis [6]
  IC50: 11 µM
Leishmania infantum [7]
  IC50: 1.12 µM
[9]
  Ratio CC50/IC50: 2.47
[10]
  Ratio CC50/IC50: 2.47
Leishmania infantum [11]
  IC50: 1.12 µM

## CCCCCc1cn(C2CC(C)(C)OC3=C2C(=O)c2ccccc2C3=O)nn1 (centres undefined)
[2]
  Ratio CC50/IC50: 3.53
Leishmania amazonensis [3]
  IC50: 1.95 µM
[4]
  Ratio CC50/IC50: 1.15
[5]
  CC50 at 24 h: 6.89 µM
Leishmania amazonensis [6]
  IC50: 6 µM
Leishmania infantum [7]
  IC50: 2.04 µM
[9]
  Ratio CC50/IC50: 3.38
[10]
  Ratio CC50/IC50: 3.13
Leishmania infantum [11]
  IC50: 2.2 µM

## CC1(C)OC2=C(C(=O)c3ccccc3C2=O)C1n1cc(-c2ccccc2)nn1 (centres undefined)
[2]
  Ratio CC50/IC50: 6.67
Leishmania amazonensis [3]
  IC50: 1.2 µM
[4]
  Ratio CC50/IC50: 3.74
[5]
  CC50 at 24 h: 8.01 µM
Leishmania amazonensis [6]
  IC50: 2.14 µM
Leishmania infantum [7]
  IC50: 1 µM
[9]
  Ratio CC50/IC50: 8.01
[10]
  Ratio CC50/IC50: 7.93
Leishmania infantum [11]
  IC50: 1.01 µM

## CCC(C)(O)c1cn(C2CC(C)(C)OC3=C2C(=O)c2ccccc2C3=O)nn1 (centres undefined)
[2]
  Ratio CC50/IC50: 0.45
Leishmania amazonensis [3]
  IC50: 21.6 µM
[4]
  Ratio CC50/IC50: 0.27
[5]
  CC50 at 24 h: 9.63 µM
Leishmania amazonensis [6]
  IC50: 35.2 µM
Leishmania infantum [7]
  IC50: 17.7 µM
[9]
  Ratio CC50/IC50: 0.54
[10]
  Ratio CC50/IC50: 2.92
Leishmania infantum [11]
  IC50: 3.3 µM

## COc1ccc(-c2cn(C3C4=C(OC3(C)C)c3ccccc3C(=O)C4=O)nn2)cc1 (centres undefined)
Leishmania amazonensis [1]
  Ratio IC50: 23
[2]
  Ratio CC50/IC50: 1.75
Leishmania amazonensis [3]
  IC50: 2.49 µM
[4]
  Ratio CC50/IC50: 1.13
[5]
  CC50 at 24 h: 4.36 µM
Leishmania amazonensis [6]
  IC50: 3.87 µM
Leishmania infantum [7]
  IC50: 5.57 µM
Leishmania infantum [8]
  Ratio IC50: 15.5
[9]
  Ratio CC50/IC50: 0.78
[10]
  Ratio CC50/IC50: 0.81
Leishmania infantum [11]
  IC50: 5.39 µM

## CC1(C)OC2=C(C(=O)c3ccccc3C2=O)C1n1cc(C2CCCCC2)nn1 (centres undefined)
[2]
  Ratio CC50/IC50: 13.47
Leishmania amazonensis [3]
  IC50: 1.39 µM
[4]
  Ratio CC50/IC50: 5.35
[5]
  CC50 at 24 h: 18.7 µM
Leishmania amazonensis [6]
  IC50: 3.5 µM
Leishmania infantum [7]
  IC50: 1.83 µM
[9]
  Ratio CC50/IC50: 10.23
[10]
  Ratio CC50/IC50: 10.51
Leishmania infantum [11]
  IC50: 1.78 µM
